# The list is not random: actives were taken first. Their share in the collection is about 0.77%.
# hIAP inh = blocks human intestinal alkaline phosphatase. P09923. purified IAP, CDP-Star luminescence, 30 min. inhibition, % at 10 µM. hit rate 0.12% among 330,000. AID 2544;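 active = inhibition reaching a set limit with compound at 10 µM in the primary screen, cut at about 35% in these data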;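 also: plate controls were DMSO wells with enzyme for no effect and no-enzyme buffer wells for full effect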
# Target sequence (P09923 whole entry, looked up): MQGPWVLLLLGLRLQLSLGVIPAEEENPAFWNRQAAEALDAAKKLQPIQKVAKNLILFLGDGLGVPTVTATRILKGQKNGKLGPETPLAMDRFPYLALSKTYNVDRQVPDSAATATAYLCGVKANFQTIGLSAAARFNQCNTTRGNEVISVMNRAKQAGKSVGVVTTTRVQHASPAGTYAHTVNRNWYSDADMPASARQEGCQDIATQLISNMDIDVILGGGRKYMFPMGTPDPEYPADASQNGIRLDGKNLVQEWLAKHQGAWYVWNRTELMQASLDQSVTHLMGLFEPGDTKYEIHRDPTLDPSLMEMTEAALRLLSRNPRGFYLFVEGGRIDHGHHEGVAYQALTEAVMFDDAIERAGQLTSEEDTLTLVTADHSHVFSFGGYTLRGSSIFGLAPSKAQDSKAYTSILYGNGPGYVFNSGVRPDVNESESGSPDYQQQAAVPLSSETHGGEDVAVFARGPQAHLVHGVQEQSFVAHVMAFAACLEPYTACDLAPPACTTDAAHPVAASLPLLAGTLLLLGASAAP
# hIAP activ = increases human intestinal alkaline phosphatase activity; P09923; purified human IAP, CDP-Star luminescence, 30 min; stronger effect = higher value; 1 = vehicle-only enzyme, 0 = enzyme-free background; activation factor at 10 µM; hit rate 0.16% among 330,000; AID 2524;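 active = activation factor of the enzyme at least 2-fold when tested at 20 µM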
# mIAP act = mouse IAP activation; muIAP, CDP-Star luminescence, 30 min; stronger effect = higher value; 1 = vehicle-only enzyme signal, 0 = enzyme-free wells; activation factor at 10 µM; hit rate 0.24% among 330,000; AID 2805;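 active = activation factor of at least 2 at 20 µM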
#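 also added = chemiluminescent substrate CDP-Star | test system = mouse IAP enzyme | signal = chemiluminescence readout | compound = DMSO-dissolved test compounds | incubation = 30 min at room temperature | benchmarks = DMSO wells, no-enzyme wells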
# bIAP act = intestinal alkaline phosphatase (bovine) activation. purified bovine IAP, CDP-star luminescence, 30 min; stronger effect = higher value; fold of DMSO-control signal, blank-subtracted. activation factor at 20 µM. hit rate 0.17% among 200,000;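 active = activation factor of 2 or more at 20 µM, a signal rise over negative controls twice the positive control's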
# bIAP inh = intestinal alkaline phosphatase (bovine) inhibition | purified bovine IAP, CDP-star luminescence, 30 min | inhibition, % at 20 µM | 190,000 tested, under 10 active;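 active = over 50% inhibition of intestinal alkaline phosphatase at 20 µM in the single-dose screen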
#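 Assay system – bovine IAP enzyme · Quantity – bovine IAP at 1/65,000,000 final dilution · Detection – CDP-star luminescence signal · Times – 30 min reaction at room temperature · Also added – CDP-star substrate at 30 µM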
# mIAP inh = blocks mouse intestinal alkaline phosphatase | purified mouse IAP, CDP-Star luminescence, 30 min | inhibition, % at 10 µM | hit rate 0.2% among 330,000;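 active = inhibition of at least 40% at 10 µM in the primary screen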;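 also: plate controls were DMSO with enzyme for no effect and no enzyme wells for full effect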
# hIAP act conf = human IAP activation confirmation. purified IAP, CDP-Star luminescence, 30 min; stronger effect = lower value. AID 434926. hit rate 10% among 880. activation (%Activity, negative = activation), % at 8.3 µM. shares compounds with hIAP activ;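 active = at least twofold enzyme activation in any of six single-dose repeats, which the averaged readout prints as negative percent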
# Starred values were filed as active, the others as inactive; x = no result given.
SMILES,hIAP inh,hIAP activ,mIAP act,bIAP act,bIAP inh,mIAP inh,hIAP act conf
CCS(=O)(=O)c1ccc2oc(SCC(=O)N3CCCCC3)nc2c1,5.5,0.945,0.904,1,4.5,9.6,x
O=c1c(O)c(-c2ccccc2)oc2cc(O)cc(O)c12,-22.3,1.22,0.943,x,x,5.7,x
Cc1ccc(-n2ncc3c(NNC(=O)Cc4ccccc4)ncnc32)cc1,-120.6,2.21*,1.07,1.1,-7.3,-6.8,9.9
Nc1oc2ccccc2c(=O)c1C=O,72.7*,0.273,0.889,0.9,7.0,11.1,15.5
COc1cc(/C=C2/CCC/C(=C\c3cc(O)c(OC)c(Cl)c3)C2=O)cc(Cl)c1O,39.7*,0.603,0.637,0.4,x,36.3,1.8
O=C(Nc1nccs1)c1nc[nH]c1C(=O)N1CCc2ccccc2C1,-109.1,2.09*,0.945,x,x,5.5,-48.5
COc1ccc(OC)c(CN2CCC(CNC(=O)Nc3cccc(Cl)c3)CC2)c1,-40.6,1.41,1.96,1.5,-54.7,-96.4,x
O=C(NCc1ccc2c(c1)OCO2)c1cc(-c2cc(Cl)ccc2O)n[nH]1,-108.1,2.08*,1.27,x,x,-27.5,17.5
Cc1ccc(S(C)(=O)=O)cc1C(=O)OCC(=O)N(Cc1ccccc1)Cc1ccccc1,6.3,0.937,1.04,x,x,-3.8,x
Cc1cc(OCc2cc(C(=O)NC3CCC3)no2)cc(C)c1Cl,38.8*,0.612,0.979,x,x,2.1,-3.4
Oc1cccc(NC(=S)Nc2ccc(SC(F)F)cc2)c1,6.0,0.94,0.874,1.1,-11.0,12.6,x
O=C1CC(c2ccccc2)c2c(O)cc(O)cc2O1 (centres undefined),6.0,0.94,1.03,0.9,14.3,-2.8,x
Cc1c(Cl)cccc1NC(=O)c1cc(-c2ccccc2O)n[nH]1,-100.9,2.01*,1.08,0.9,7.0,-7.7,5.1
COc1ccc(C(=O)NNC(=S)NC(=O)/C=C/c2cccs2)cc1,-25.3,1.25,0.791,1.1,-9.2,20.9,x
CC[C@H]1c2[nH]c3ccccc3c2C[C@@H]2C(=O)N(c3ccc(F)cc3)C(=O)N21,-11.2,1.11,1.02,x,x,-2.3,x
CCOCCSc1n[nH]c(=O)n1CCc1ccccc1,-7.0,1.07,1.02,x,x,-2.0,x
O=C(O)CCC1OC(=O)C(O)=C1c1ccccc1 (centres undefined),8.6,0.914,0.951,x,x,4.9,x
C[n+]1c(/C=C/c2ccc(O)cc2)ccc2ccccc21,44.5*,0.555,0.72,x,x,28.0,4.1
O=C(NNc1ccc([N+](=O)[O-])cc1[N+](=O)[O-])c1ccco1,36.0*,0.64,0.816,x,x,18.4,14.3
COc1cc(OC)c(OC)cc1/C=C/C(=O)c1ccc(NS(=O)(=O)c2ccc(C)cc2)cc1,14.4,0.856,0.94,0.7,29.6,6.0,x
O=C(CCN1C(=O)/C(=C/c2ccccc2Cl)SC1=S)NNC(=O)c1ccccc1O,-108.4,2.08*,0.731,x,x,26.9,62.3
COCCCNC(=O)c1cc(-c2cccnc2)nc2ccc(S(=O)(=O)N3CCCCCC3)cc12,-13.9,1.14,1.01,x,x,-1.0,x
Cc1cc(NC(=O)c2ccc(N3C(=O)C4C5C=CC(C5)C4C3=O)cc2)no1 (centres undefined),-200.6,3.01*,0.915,0.9,6.1,8.5,-161.4*
CCC1(c2ccccc2)NC(=O)N(CC(=O)Nc2ccc(OC)nc2)C1=O (centres undefined),-23.9,1.24,0.991,x,x,0.9,x
CCOc1cc(/C=C2\SC(=S)N(N3CCOCC3)C2=O)ccc1O,38.8*,0.612,0.622,x,x,37.8,-33.0
SMILES,hIAP inh,hIAP activ,mIAP act,bIAP act,bIAP inh,mIAP inh,hIAP act conf
O=C(N/N=C/c1ccccc1O)C(=O)Nc1ccccn1,-105.0,2.05*,0.812,1.4,-35.7,18.8,8.8
CC(C)C(=O)NC(=S)Nc1ccccc1C(=O)Nc1ccccc1,-164.8,2.65*,0.642,1,-4.5,35.8,-107.6*
Nc1nnc(Cc2ccccc2)s1,-14.0,1.14,1.02,0.9,13.8,-2.2,x
COc1c(Cl)cc(C(=O)NN)cc1Cl,-15.1,1.15,1.01,0.9,6.6,-1.0,x
COc1cccc(Cn2cccc(NC(=O)NCc3ccccc3)c2=O)c1,38.5*,0.615,0.95,x,x,5.0,8.7
O=C(NNC(=O)c1cc2ccccc2cc1O)Nc1ccc(Br)cc1,-13.5,1.14,0.894,x,x,10.6,x
O=C(CSc1nc2ncccc2[nH]1)c1cccc([N+](=O)[O-])c1,-3.6,1.04,0.849,0.9,11.5,15.1,x
CN(C(=O)Cn1cccc1C1=NC(c2ccccc2)CO1)c1ccccc1 (centres undefined),38.1*,0.619,0.954,1,-4.1,4.6,-55.2
COc1cccc(CN2CCC(n3nccc3NC(=O)CCCc3ccccc3)CC2)c1,-228.4,3.28*,1.66,x,x,-66.1,-17.4
CCC(C)c1ccccc1NC(=O)C(C)OC(=O)CN1C(=O)NC(C)(C)C1=O (centres undefined),6.4,0.936,1.03,x,x,-3.4,x
CCOc1cccc(/C=N/NC(=O)c2cc(C3CC3)[nH]n2)c1O,-147.0,2.47*,0.911,x,x,8.9,-11.9
Clc1nc2nc3n(c2nc1Cl)CCC3,-8.1,1.08,0.961,x,x,3.9,x
CCn1nnc(-c2ccc(N)cc2)n1,-101.5,2.02*,1.02,1.1,-7.4,-2.1,-22.0
COc1ccc(-c2[nH]ncc2CN(CCO)CC23CC4CC(CC(C4)C2)C3)c(OC)c1,-21.9,1.22,0.947,1.1,-13.8,5.3,x
CC(C)(C)OC(=O)NCCCCCc1cn([C@@H](CO)C(=O)NCCCCCCCCCCC(=O)N2CCN(C(=O)OC(C)(C)C)CC2)nn1,8.9,0.911,1.07,x,x,-6.6,x
C#CCOCCOCCOCCNc1nc(N2CCOCC2)nc(N2CCN(C(=O)CCCCCCCCCCNC(=O)[C@@H](CCSC)n3cc(CCO)nn3)CC2)n1,3.3,0.967,1.27,x,x,-27.4,x
Cc1nc2c3cnn(-c4ccc(C)c(C)c4)c3ncn2n1,74.4*,0.256,1.05,0.9,5.8,-4.7,-27.4
Cc1nnc(N2CCc3ccccc3C2)[nH]c1=O,36.2*,0.638,0.949,0.9,5.8,5.1,-42.7

# Compound activity deposited in PubChem BioAssay by Sanford-Burnham Center for Chemical Genomics.
